Results gathered from unrelated publications.
Each line is one published result; the experiments were not run side by side.
Organism: Bacillus subtilis
Read-out: microbial growth

CCCCCC[P+](/C=C(/c1ccccc1)c1cc(Cl)ccc1O)(CCCCCC)CCCCCC  MIC (21 h): 2 µM
Cc1cccc(NCc2ccc(Oc3ccccn3)cc2)c1  MIC: > 3.1 µg/mL
COc1cc(O)c2c(c1)/C=C/C[C@H](O)[C@H](O)C(=O)/C=C/C[C@H](C)OC2=O  MIC: > 500 µg/mL
CCCCCC[P+](/C=C(/c1ccccc1)c1cc(Cl)ccc1OC)(CCCCCC)CCCCCC  MIC (21 h): 2 µM
C[n+]1c(/C=C/c2ccc(O)cc2)cc(/C=C2\Sc3ccccc3N2CCCN2CCOCC2)c2ccccc21.[I-]  MIC (broth dilution; 168): 4 µg/mL
Clc1ccc(NCc2ccc(Oc3ccccn3)cc2)cc1  MIC: > 6.2 µg/mL
CCCC[P+](/C=C(/c1ccccc1)c1cc(Cl)ccc1O)(CCCC)CCCC  MIC (21 h): 10 µM
O=C(O)c1cn(C2CC2)c2cc(N3CCNCC3)c(F)cc2c1=O  MIC: 1.6 µg/mL
CCCCCCCCCCCCOC(=O)c1cc(O)c(O)c(O)c1  MIC (broth dilution; ATCC6633): 25 to 50 µM
O=C(O)c1ccc(-n2cc(/C=N/N(c3ccccc3)c3ccccc3)c(-c3ccc(F)cc3)n2)cc1  MIC (ATCC6623): 1.56 µg/mL
O=C(O)CN1C(=O)/C(=C/c2ccc(-c3ccc(N(c4ccccc4)c4ccccc4)cc3)c3ccccc23)NC1=S  MIC (broth dilution; ATCC6633): > 1000 µg/mL
CC1=NN(CNC(=O)c2ccccn2)C(=O)C1=NNn1c(-c2ccccc2)nc2ccccc2c1=O  MIC (broth dilution; 24 h): 104 µM
CN[C@H](CC(C)C)C(=O)N[C@H]1C(=O)N[C@@H](CC(N)=O)C(=O)N[C@H]2C(=O)N[C@H]3C(=O)N[C@H](C(=O)N[C@H](C(=O)O)c4cc(O)cc(O)c4-c4cc3ccc4O)[C@H](O)c3ccc(c(Cl)c3)Oc3cc2cc(c3O[C@@H]2O[C@H](CO)[C@@H](O)[C@H](O)[C@H]2O[C@H]2C[C@](C)(N)[C@H](O)[C@H](C)O2)Oc2ccc(cc2Cl)[C@H]1O  MIC (broth dilution; BS01): 0.13 µg/mL
CN(C)[C@@H]1C(O)=C(C(N)=O)C(=O)[C@@]2(O)C(O)=C3C(=O)c4c(O)cccc4[C@@](C)(O)[C@H]3C[C@@H]12  MIC (ATCC6633): 2 µg/mL
O=C(O)c1ccc(-n2cc(/C=N/Nc3cccc(Cl)c3)c(-c3cccc(F)c3)n2)cc1  MIC (ATCC6623): 12.5 µg/mL
O=C1NC(=S)S/C1=C\c1ccc(-c2ccc(N(c3ccccc3)c3ccccc3)cc2)c2ccccc12  MIC (broth dilution; ATCC6633): 1000 µg/mL
Brc1cccc(NCc2ccc(Oc3ccccn3)cc2)c1  MIC: > 6.2 µg/mL
C[n+]1c(/C=C/c2c[nH]c3ccccc23)cc(/C=C2\Sc3ccccc3N2CCCN2CCOCC2)c2ccccc21.[I-]  MIC (broth dilution; 168): 8 µg/mL
CC1(C)CCC(C)(C)c2cc(C(=O)Nc3ccc(C(=O)O)cc3)ccc21  MIC (broth dilution; 24 h): 50 to 100 µM
COc1cccc(OC)c1C(=O)N[C@@H]1C(=O)N2[C@@H]1SC(C)(C)[C@@H]2C(=O)O  MIC (broth dilution; 168): 0.625 µg/mL
c1ccc(NCc2ccc(Oc3ccccn3)cc2)cc1  MIC: 1.6 µg/mL
O=C(O)c1ccc(-n2cc(/C=N/Nc3cc(F)ccc3F)c(-c3ccc(F)cc3)n2)cc1  MIC (ATCC6623): 12.5 µg/mL
O=C(O)CN1C(=O)/C(=C/c2ccc(-c3ccc(N(c4ccccc4)c4ccccc4)cc3)c3ccccc23)SC1=S  MIC (broth dilution; ATCC6633): 500 µg/mL
O=C(O)c1ccc(-n2cc(/C=N/N(Cc3ccccc3)c3ccccc3)c(-c3cccc(F)c3)n2)cc1  MIC (ATCC6623): 1.56 µg/mL
COc1cccc(NCc2ccc(Oc3ccccn3)cc2)c1  MIC: 1.6 µg/mL
O=C(O)c1ccc(-n2cc(/C=N/Nc3cccc(Br)c3)c(-c3cccc(F)c3)n2)cc1  MIC (ATCC6623): 12.5 µg/mL
O=C1NC(=S)S/C1=C\c1c2ccccc2c(-c2ccc(N(c3ccccc3)c3ccccc3)cc2)c2ccccc12  MIC (broth dilution; ATCC6633): > 1000 µg/mL
CCC[P+](/C=C(/c1ccccc1)c1cc(Cl)ccc1O)(CCC)CCC  MIC (21 h): > 40 µM
C[n+]1ccc(/C=C2\Sc3ccccc3N2CCCN2CCCCC2)c2ccccc21.[I-]  MIC (broth dilution; 168): 16 µg/mL
CNC(=O)c1cc(Oc2ccc(NC(=O)Nc3ccc(Cl)c(C(F)(F)F)c3)cc2)ccn1  MIC (168): 5 µM
C/C=C(\C)c1cc(O)c(C)c(OC(=O)c2c(C)c(Cl)c(O)c(Cl)c2O)c1  MIC (broth dilution; BS01): 2 µg/mL
NC[C@H]1O[C@H](O[C@H]2[C@H](O)[C@@H](O[C@H]3O[C@H](CO)[C@@H](O)[C@H](N)[C@H]3O)[C@H](N)C[C@@H]2N)[C@H](N)C[C@@H]1O  MIC (168): 1.2 µg/mL
CN[C@H](CC(C)C)C(=O)N[C@H]1C(=O)N[C@@H](CC(N)=O)C(=O)N[C@H]2C(=O)N[C@H]3C(=O)N[C@H](C(=O)N[C@H](C(=O)O)c4cc(O)cc(O)c4-c4cc3ccc4O)[C@H](O)c3ccc(c(Cl)c3)Oc3cc2cc(c3O[C@@H]2O[C@H](CO)[C@@H](O)[C@H](O)[C@H]2O[C@H]2C[C@](C)(N)[C@H](O)[C@H](C)O2)Oc2ccc(cc2Cl)[C@H]1O  MIC (ATCC6623): 0.39 µg/mL
CCCCOC(=O)c1cc(O)c(O)c(O)c1  MIC (broth dilution; ATCC6633): > 200 µM
O=C(O)CN1C(=O)/C(=C/c2ccc(-c3ccc(N(c4ccccc4)c4ccccc4)cc3)cc2)NC1=S  MIC (broth dilution; ATCC6633): 3.9 µg/mL
CC(=O)NCN1N=C(C)C(=NNn2c(-c3ccccc3)nc3ccccc3c2=O)C1=O  MIC (broth dilution; 24 h): 59.9 µM
C/C=C(\C)c1cc(OC(=O)c2c(O)c(C)c(O)c(Cl)c2/C(C)=C/C)c(C)c(O)c1C(=O)O  MIC (broth dilution; BS01): 32 µg/mL
CC1=NN(CNc2ccccc2[N+](=O)[O-])C(=O)C1=NNn1c(-c2ccccc2)nc2ccccc2c1=O  MIC (broth dilution; 24 h): 50.4 µM
O=C1NC(=S)N/C1=C\c1c2ccccc2c(-c2ccc(N(c3ccccc3)c3ccccc3)cc2)c2ccccc12  MIC (broth dilution; ATCC6633): > 1000 µg/mL
O=C(O)c1ccc(-n2cc(/C=N/Nc3cccc(Cl)c3F)c(-c3ccc(F)cc3)n2)cc1  MIC (ATCC6623): 3.12 µg/mL
Cc1cc(/C=C2\Sc3ccccc3N2CCCN2CCCCC2)c2ccccc2[n+]1C.[I-]  MIC (broth dilution; 168): 8 µg/mL
CC1=NN(CNc2ccc(Cl)cc2)C(=O)C1=NNn1c(-c2ccccc2)nc2ccccc2c1=O  MIC (broth dilution; 24 h): 103 µM
O=C(O)c1ccc(-n2cc(/C=N/Nc3cccc(Br)c3)c(-c3ccc(F)cc3)n2)cc1  MIC (ATCC6623): 12.5 µg/mL
O=C(O)CN1C(=O)/C(=C/c2c3ccccc3c(-c3ccc(N(c4ccccc4)c4ccccc4)cc3)c3ccccc23)SC1=S  MIC (broth dilution; ATCC6633): > 1000 µg/mL
Clc1ccccc1NCc1ccc(Oc2ccccn2)cc1  MIC: 1.8 µg/mL
CC1(C)S[C@@H]2[C@H](NC(=O)[C@H](N)c3ccccc3)C(=O)N2[C@H]1C(=O)O  MIC (broth dilution; 168): 32 µg/mL
CO[C@H]1O[C@H](COC(c2ccccc2)(c2ccccc2)c2ccccc2)[C@@H](OC(=O)c2ccc(C(C)(C)C)cc2)[C@H](OC(=O)c2ccc(C(C)(C)C)cc2)[C@H]1OC(=O)c1ccc(C(C)(C)C)cc1  MIC (broth dilution): 1.25 µg/mL
